Experimental data from different studies.
Lines come from different studies, so protocols differ.
ABL1 Q252H phosphorylated: Tyrosine-protein kinase ABL1, phosphorylated (ABL1, Homo sapiens, UniProt P00519, Q252H)
ABL1 Y253F phosphorylated: Tyrosine-protein kinase ABL1, phosphorylated (ABL1, Homo sapiens, UniProt P00519, Y253F)
ABL1 M351T: Tyrosine-protein kinase ABL1 (ABL1, Homo sapiens, UniProt P00519, M351T)
ABL1 M351T phosphorylated: Tyrosine-protein kinase ABL1, phosphorylated (ABL1, Homo sapiens, UniProt P00519, M351T)
ABL1 F317L phosphorylated: Tyrosine-protein kinase ABL1, phosphorylated (ABL1, Homo sapiens, UniProt P00519, F317L)
ABL1 F317I non-phosphorylated: Tyrosine-protein kinase ABL1, non-phosphorylated (ABL1, Homo sapiens, UniProt P00519, F317I)
ABL1 E255K phosphorylated: Tyrosine-protein kinase ABL1, phosphorylated (ABL1, Homo sapiens, UniProt P00519, E255K)
ABL1 Q252H non-phosphorylated: Tyrosine-protein kinase ABL1, non-phosphorylated (ABL1, Homo sapiens, UniProt P00519, Q252H)
ABL1 non-phosphorylated: Tyrosine-protein kinase ABL1, non-phosphorylated (ABL1, Homo sapiens, UniProt P00519)
ABL1 F317I: Tyrosine-protein kinase ABL1 (ABL1, Homo sapiens, UniProt P00519, F317I)

Structure (SMILES)	target	observed	technique	concentration	remaining binding
CC(=O)N1CCC(c2ccc(C(=O)NC(=N)N)cc2C(F)(F)F)CC1	ABL1 Q252H phosphorylated	cell-free assay	competition with immobilised ligand	1 µM	100%
CNC(=O)[C@@H]1CC[C@@H](n2c(-c3ccc4cnccc4c3)nc3ccc(C(=O)NCc4cccc(C(N)=O)c4)cc32)C1	ABL1 Q252H phosphorylated	binding	competition with immobilised ligand	1 µM	100%
C[C@@H](c1ccc(-n2cnc3c(N)ncnc32)cc1)N1CCc2nn(C)c(Cc3ccccc3)c2C1=O	ABL1 Y253F phosphorylated	binding	competition with immobilised ligand	0.1 µM	47%
CCOCCn1cc(C(=O)Nc2ccc(-n3nc(-c4cccnc4)cc3C(F)(F)F)cn2)ccc1=O	ABL1 Q252H phosphorylated	cell-free assay	competition with immobilised ligand	1 µM	73%
F[C@@H]1CCN(c2nccc(-c3cnn4ncccc34)n2)C1	ABL1 M351T	binding	–	1 µM	100%
O=C(c1ccc(Nc2nccc(-c3cc4ccccc4s3)n2)cc1)N1CCC(N2CCCC2)CC1	ABL1 M351T phosphorylated	binding	competition with immobilised ligand	1 µM	17%
c1cnn2ncc(-c3ccnc(N4CCC45COC5)n3)c2c1	Tyrosine-protein kinase ABL1 (ABL1, Homo sapiens, UniProt P00519, F317L)	binding	–	1 µM	53%
CCN1CCN(Cc2ccc(C(=O)Nc3ccc(C)c(Oc4ccc5c(c4)CC(=O)N5)c3)cc2C(F)(F)F)CC1	ABL1 F317L phosphorylated	binding	competition with immobilised ligand	1 µM	9.6%
O=C(NCC1CCOCC1)c1n[nH]cc1NC(=O)c1c(F)cccc1F	Tyrosine-protein kinase ABL1, phosphorylated (ABL1, Homo sapiens, UniProt P00519, H396P)	binding	competition with immobilised ligand	1 µM	93%
C[C@@H]1CCN(c2nccc(-c3cnn4ncccc34)n2)C1	Tyrosine-protein kinase ABL1 (ABL1, Homo sapiens, UniProt P00519, H396P)	binding	–	1 µM	79%
O=C(c1ccc(Nc2ncc(Cl)c(-c3cc4ccccc4s3)n2)cc1)N1CCC(N2CCCC2)CC1	Tyrosine-protein kinase ABL1, non-phosphorylated (ABL1, Homo sapiens, UniProt P00519, F317L)	binding	competition with immobilised ligand	1 µM	63%
O=C(NS(=O)(=O)c1ccc(NCC2CCOCC2)c([N+](=O)[O-])c1)c1ccc(N2CCN(Cc3ccc(C(F)(F)F)cc3-c3ccc(Cl)cc3)CC2)cc1Oc1cnc2[nH]ccc2c1	ABL1 M351T phosphorylated	cell-free assay	competition with immobilised ligand	1 µM	100%
COc1cnc(Nc2cccc(S(N)(=O)=O)c2)nc1N1CCN(c2ccccc2)C(=O)C1	ABL1 F317I non-phosphorylated	binding	competition with immobilised ligand	1 µM	89%
CC(C)(C)c1ccc(-c2nc(CBr)nn2-c2cccc(O)c2)cc1	ABL1 E255K phosphorylated	cell-free assay	competition with immobilised ligand	10 µM	74%
COc1ncc2cc3ccccc3nc2c1C#N	ABL1 Q252H non-phosphorylated	cell-free assay	competition with immobilised ligand	5 µM	100%
Nc1ncc2c(n1)-c1c([nH]c3ccc(C#CC4CC4)cc13)CCCC2	ABL1 non-phosphorylated	binding	competition with immobilised ligand	1 µM	95%
c1cncc(-c2cccc(Nc3nccc(NC4CCCCC4)n3)c2)c1	ABL1 Q252H non-phosphorylated	binding	competition with immobilised ligand	10 µM	20%
CS(=O)(=O)NCC[C@H](NC(=O)c1cncc2c1cnn2-c1ccc(F)cc1)c1ccnc(S(C)(=O)=O)c1	ABL1 Y253F phosphorylated	cell-free assay	competition with immobilised ligand	1 µM	95%

Structure (SMILES)	target	observed	technique	concentration	remaining binding
C=CC(=O)N1CCC(C(=O)NCC(=O)N2CCN(c3nc(-c4cnc(N)nc4C(F)F)nc(N4CCOCC4)n3)CC2)CC1	ABL1 Q252H non-phosphorylated	binding	competition with immobilised ligand	1 µM	94%
Cc1nc(Cc2cccc(C(F)(F)F)c2)sc1-c1ccc(C(N)=O)nc1	ABL1 Q252H phosphorylated	cell-free assay	competition with immobilised ligand	1 µM	100%
COc1cnc(Nc2cccc(S(N)(=O)=O)c2)nc1N1CCN(c2ccccc2)CC1	ABL1 Q252H non-phosphorylated	binding	competition with immobilised ligand	1 µM	78%
CN1CCN(c2ccc(Nc3nccc(-c4ccccc4)n3)cc2C(F)(F)F)CC1	ABL1 F317I	binding	–	10 µM	100%
O=C(NCCCN1CCOCC1)c1ccc(Nc2ncc(Cl)c(-c3ccc(Cl)s3)n2)cc1	ABL1 F317L phosphorylated	binding	competition with immobilised ligand	1 µM	80%
CN(C)c1nccc(-c2cnn3ncccc23)n1	ABL1 M351T	binding	–	1 µM	100%
O=C(NCCCN1CCOCC1)c1ccc(Nc2nccc(-c3cc4ccccc4s3)n2)cc1	ABL1 E255K phosphorylated	binding	competition with immobilised ligand	1 µM	45%
N#Cc1ccccc1CSc1nnc2c(n1)[nH]c1ccccc12	ABL1 E255K phosphorylated	binding	competition with immobilised ligand	10 µM	85%
O=C(c1ccc(Nc2ncc(Cl)c(-c3ccc(Cl)s3)n2)cc1)N1CCC(N2CCCC2)CC1	ABL1 non-phosphorylated	binding	competition with immobilised ligand	1 µM	4.3%
O=C(O)[C@@H]1[C@@H](Cn2nnc3ccccc3c2=O)CC[C@H]1C(=O)c1ccc(OCCC2CCOCC2)cc1	ABL1 F317I non-phosphorylated	binding	competition with immobilised ligand	1 µM	82%
Cc1cnn2ncc(-c3ccnc(N(C)C)n3)c2c1	Tyrosine-protein kinase ABL1 (ABL1, Homo sapiens, UniProt P00519, Y253F)	binding	–	1 µM	85%
CN(c1ccnc(CNc2nc(Nc3ccc4c(c3)CC(=O)N4)ncc2C(F)(F)F)n1)S(C)(=O)=O	Tyrosine-protein kinase ABL1, phosphorylated (ABL1, Homo sapiens, UniProt P00519, F317I)	binding	–	1 µM	79%
N[C@@H]1CCN(c2nccc(-c3cnn4ncccc34)n2)C1	ABL1 F317I	binding	–	1 µM	100%
CNC(=O)Nc1ccc2c(c1)[C@@]1(CC2)OC(=O)N(CC(=O)N(Cc2ccc(F)cc2)[C@@H](C)C(F)(F)F)C1=O	ABL1 Y253F phosphorylated	cell-free assay	competition with immobilised ligand	1 µM	100%
CN(C)c1nccc(-c2cnc3ncccn23)n1	Tyrosine-protein kinase ABL1 (ABL1, Homo sapiens, UniProt P00519, T315I)	binding	–	1 µM	52%
Cc1cnc(Nc2ccc(C(=O)N3CCC(N4CCCC4)CC3)cc2)nc1-c1cc2ccccc2s1	ABL1 M351T phosphorylated	binding	competition with immobilised ligand	1 µM	1.4%
CN(C)c1ncc(F)c(-c2cnn3ncccc23)n1	Tyrosine-protein kinase ABL1, phosphorylated (ABL1, Homo sapiens, UniProt P00519)	binding	–	1 µM	82%
O=C(Nc1c[nH]nc1C(=O)NC1CCNCC1)c1cc(F)cc(F)c1	Tyrosine-protein kinase ABL1, non-phosphorylated (ABL1, Homo sapiens, UniProt P00519, T315I)	binding	competition with immobilised ligand	1 µM	100%
